In ChEMBL document CHEMBL5649170, “Sustained microglial depletion with CSF1R inhibitor impairs parenchymal plaque development in an Alzheimer's disease model” (Nat Commun, 2019):
The source made the active and inactive calls. The calls are words filed in the database; no cut-off is given here.

Key:
[1] = Drug concentration in wildtype mouse plasma at 75 ppm administered as rodent chow starting from 1.5 months and measured after 5 months; type: ADME, cell-free; conditions: route po, time 3.5 months
Procedure, shortened: (§1)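 WT or 5xFAD mice were fed PLX3397 in AIN-76A chow at 600 ppm or 75 ppm from 1.5 to 5 months of age. Terminal brain and plasma drug concentrations were determined at study end.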

[2] = Drug concentration in 5XFAD mouse brain at 600 ppm administered as rodent chow starting from 1.5 months and measured after 5 months; type: ADME, tissue-based; conditions: route po, time 3.5 months, read-out: Ct; procedure, shortened: as §1
[3] = Drug concentration in wildtype mouse brain at 75 ppm administered as rodent chow starting from 1.5 months and measured after 5 months; type: ADME, tissue-based; conditions: route po, time 3.5 months, read-out: Ct; procedure, shortened: as §1
[4] = molecular target: Insulin-like growth factor 1 receptor (Homo sapiens, UniProt P08069); assay: Inhibition of IGF1R (unknown origin)
[5] = Effect on C1qa gene expression in 5XFAD mouse thalamus at 1200 ppm administered as rodent chow starting from 1.5 months and measured after 7 months by RNA-Seq analysis (reference value: 36.243 to 61.660 RPKM); type: functional; conditions: route po, time 5.5 months, 4015 h
Procedure, shortened: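 WT and 5xFAD mice were treated with 1200 ppm PLX5622 chow or control chow from 1.5 to 7 months of age. Brains were microdissected into cortex, hippocampus and thalamus, and RNA was extracted from tissue powder. Whole-transcriptome RNA-Seq libraries were sequenced, with n = 4 per group per region (48 samples).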

CDK7/Cyclin H/MNAT1 = CDK7/Cyclin H/MNAT1 (Homo sapiens, UniProt P50613); assay: Inhibition of CDK7/CyclinH/MNAT1 (unknown origin); type: protein-complex assay
[6] = molecular target: Tyrosine-protein kinase Fer (Homo sapiens, UniProt P16591); assay: Inhibition of FER (unknown origin)
[7] = molecular target: Dual specificity tyrosine-phosphorylation-regulated kinase 1B (Homo sapiens, UniProt Q9Y463); assay: Inhibition of DYRK1B (unknown origin)
[8] = molecular target: Tyrosine-protein kinase Fyn (Homo sapiens, UniProt P06241); assay: Inhibition of FYN (unknown origin)
[9] = AUC (0 to 24 hrs) in 5XFAD mouse brain at 1200 ppm administered as rodent chow for 180 days; type: ADME, tissue-based; conditions: route po, time 180 day
Sphingosine kinase 1 = Sphingosine kinase 1 (Homo sapiens, UniProt Q9NYA1); assay: Inhibition of SPHK1 (unknown origin)
[10] = molecular target: Tyrosine-protein kinase receptor TYRO3 (Homo sapiens, UniProt Q06418); assay: Inhibition of TYRO3 (unknown origin)
Mus musculus [11] = assay: Effect on circulating leukocytes in wildtype mouse assessed as percentage of CD45+/PI- cells expressing CD11b at 1200 ppm administered as rodent chow for 10 to 24 weeks (reference value: 6.22 to 25.7 %); type: functional; conditions: route po, time 10-24 weeks
[12] = Toxicity in wildtype mouse assessed as average speed at 1200 ppm administered as rodent chow for 10 to 24 weeks by Open field test (reference value: 0.044 to 0.09 meter/s); conditions: in vivo, po, time 10-24 weeks
Mus musculus [13] = assay: Prevention of Cacnb4 gene downregulation in 5XFAD mouse hippocampus at 1200 ppm administered as rodent chow starting from 1.5 months and measured after 7 months by Nanostring analysis; type: functional, tissue-based; conditions: route po, time 5.5 months
Mus musculus [14] = assay: Antialzheimer activity in wildtype mouse assessed as number of Iba positive cells per FOV in thalamus at 1200 ppm administered as rodent chow starting from 1.5 months and measured after 4 months (reference value: 232 to 320); type: functional; conditions: route po, time 2.5 months, 1825 h
[15] = molecular target: Serine/threonine-protein kinase Nek9 (Homo sapiens, UniProt Q8TD19); assay: Inhibition of NEK9 (unknown origin)
[16] = Half-life in monkey at 1.35 mg/kg, iv administered as single dose; type: ADME, organism-based, Macaca mulatta; conditions: rhesus monkey, in vivo
[17] = molecular target: Testis-specific serine/threonine-protein kinase 2 (Homo sapiens, UniProt Q96PF2); assay: Inhibition of STK22B (unknown origin)
[18] = Effect on Ctsd gene expression in 5XFAD mouse hippocampus at 1200 ppm administered as rodent chow starting from 1.5 months and measured after 7 months by RNA-Seq analysis (reference value: 230.675 to 384.375 RPKM); type: functional; conditions: route po, time 5.5 months, 4015 h
[19] = molecular target: Mitogen-activated protein kinase 12 (Homo sapiens, UniProt P53778); assay: Inhibition of MAPK12 (unknown origin)
[20] = Clearance in mouse at 1.92 mg/kg, iv administered as single dose; type: ADME, organism-based; conditions: in vivo
Mus musculus [21] = assay: Antialzheimer activity in 5XFAD mouse assessed as number of entries to center zone at 1200 ppm administered as rodent chow for 10 to 24 weeks by Open field test (reference value: 22 to 55); type: functional; conditions: route po, time 10-24 weeks
[22] = molecular target: T1, Macrophage colony-stimulating factor 1 receptor (Mus musculus) (UniProt P09581); assay: In vivo inhibition of CSF1R in wildtype mouse assessed as microglial elimination in thalamus at 1200 ppm administered as rodent chow for 10 weeks by […] based confocal microscopic analysis; type: functional; conditions: route po
T1 sequence (whole entry): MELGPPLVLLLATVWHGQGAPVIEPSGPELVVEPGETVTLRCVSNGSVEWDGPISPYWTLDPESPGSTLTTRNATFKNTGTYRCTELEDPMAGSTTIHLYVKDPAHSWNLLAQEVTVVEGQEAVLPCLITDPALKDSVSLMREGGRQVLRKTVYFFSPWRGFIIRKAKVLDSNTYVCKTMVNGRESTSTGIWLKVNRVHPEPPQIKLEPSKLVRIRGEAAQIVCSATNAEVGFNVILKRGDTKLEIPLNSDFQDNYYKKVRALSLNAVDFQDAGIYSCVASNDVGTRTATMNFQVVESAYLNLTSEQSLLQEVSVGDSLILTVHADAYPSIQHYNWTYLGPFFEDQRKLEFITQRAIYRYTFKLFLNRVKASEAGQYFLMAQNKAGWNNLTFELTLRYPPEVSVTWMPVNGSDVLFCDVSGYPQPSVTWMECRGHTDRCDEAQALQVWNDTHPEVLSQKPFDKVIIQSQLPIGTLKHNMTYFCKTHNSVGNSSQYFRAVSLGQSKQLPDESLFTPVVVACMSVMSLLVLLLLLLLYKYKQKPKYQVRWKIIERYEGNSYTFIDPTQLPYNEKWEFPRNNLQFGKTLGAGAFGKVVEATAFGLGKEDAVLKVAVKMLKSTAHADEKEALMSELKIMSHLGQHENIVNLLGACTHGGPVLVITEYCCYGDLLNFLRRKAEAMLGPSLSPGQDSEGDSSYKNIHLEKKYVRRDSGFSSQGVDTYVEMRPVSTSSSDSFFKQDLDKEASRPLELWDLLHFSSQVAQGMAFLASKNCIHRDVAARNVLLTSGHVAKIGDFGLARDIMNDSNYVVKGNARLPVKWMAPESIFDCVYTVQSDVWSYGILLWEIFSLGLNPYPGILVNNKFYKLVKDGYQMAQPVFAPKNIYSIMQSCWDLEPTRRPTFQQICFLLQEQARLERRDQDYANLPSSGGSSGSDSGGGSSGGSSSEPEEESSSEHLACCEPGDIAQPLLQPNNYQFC

[23] = molecular target: ALK tyrosine kinase receptor (Homo sapiens, UniProt Q9UM73); assay: Inhibition of ALK (unknown origin)
Chain of ALK tyrosine kinase receptor (Q9UM73 whole entry): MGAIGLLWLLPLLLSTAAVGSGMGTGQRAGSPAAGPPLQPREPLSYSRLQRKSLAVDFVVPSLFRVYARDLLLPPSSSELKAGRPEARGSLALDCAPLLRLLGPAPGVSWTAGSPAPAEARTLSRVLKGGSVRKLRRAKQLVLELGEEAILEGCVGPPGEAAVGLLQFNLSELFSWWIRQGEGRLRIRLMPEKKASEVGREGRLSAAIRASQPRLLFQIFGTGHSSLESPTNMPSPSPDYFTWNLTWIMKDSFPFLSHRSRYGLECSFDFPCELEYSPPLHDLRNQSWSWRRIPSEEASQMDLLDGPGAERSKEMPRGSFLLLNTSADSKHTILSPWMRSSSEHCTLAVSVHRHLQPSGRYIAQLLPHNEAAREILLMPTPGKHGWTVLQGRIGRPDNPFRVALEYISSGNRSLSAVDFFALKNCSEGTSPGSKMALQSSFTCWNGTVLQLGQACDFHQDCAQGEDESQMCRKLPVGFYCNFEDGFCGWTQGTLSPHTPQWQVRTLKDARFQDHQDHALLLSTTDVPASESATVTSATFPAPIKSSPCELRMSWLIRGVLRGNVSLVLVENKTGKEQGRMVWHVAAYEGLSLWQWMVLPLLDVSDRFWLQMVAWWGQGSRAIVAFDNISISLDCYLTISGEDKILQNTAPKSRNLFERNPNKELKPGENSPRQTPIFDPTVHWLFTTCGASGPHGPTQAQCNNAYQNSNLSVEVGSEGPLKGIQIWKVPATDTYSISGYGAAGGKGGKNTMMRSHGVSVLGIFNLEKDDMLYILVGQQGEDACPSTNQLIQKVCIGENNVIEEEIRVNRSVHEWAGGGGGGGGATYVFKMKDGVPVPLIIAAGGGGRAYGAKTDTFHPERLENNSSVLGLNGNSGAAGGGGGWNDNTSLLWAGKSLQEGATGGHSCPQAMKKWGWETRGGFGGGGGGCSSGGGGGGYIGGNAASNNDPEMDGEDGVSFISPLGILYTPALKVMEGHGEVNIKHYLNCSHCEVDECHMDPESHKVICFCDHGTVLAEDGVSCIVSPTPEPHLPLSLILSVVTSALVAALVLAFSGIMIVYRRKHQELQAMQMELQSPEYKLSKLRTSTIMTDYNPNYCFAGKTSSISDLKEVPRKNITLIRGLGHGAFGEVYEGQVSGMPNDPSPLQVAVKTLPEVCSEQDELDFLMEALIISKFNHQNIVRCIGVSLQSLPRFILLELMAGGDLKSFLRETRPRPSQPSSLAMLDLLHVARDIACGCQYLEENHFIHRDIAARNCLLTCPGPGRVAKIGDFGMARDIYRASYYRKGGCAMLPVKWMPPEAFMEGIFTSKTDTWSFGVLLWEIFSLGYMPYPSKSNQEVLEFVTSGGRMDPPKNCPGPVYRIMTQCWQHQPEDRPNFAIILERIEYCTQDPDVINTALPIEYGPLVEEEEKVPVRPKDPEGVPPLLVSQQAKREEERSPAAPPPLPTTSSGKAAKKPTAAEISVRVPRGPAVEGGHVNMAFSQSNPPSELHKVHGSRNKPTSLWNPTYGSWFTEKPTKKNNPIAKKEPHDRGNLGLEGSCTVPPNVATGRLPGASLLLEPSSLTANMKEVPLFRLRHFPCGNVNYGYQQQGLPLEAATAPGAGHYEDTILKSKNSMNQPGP

Chain of Tyrosine-protein kinase Fyn (P06241 whole entry): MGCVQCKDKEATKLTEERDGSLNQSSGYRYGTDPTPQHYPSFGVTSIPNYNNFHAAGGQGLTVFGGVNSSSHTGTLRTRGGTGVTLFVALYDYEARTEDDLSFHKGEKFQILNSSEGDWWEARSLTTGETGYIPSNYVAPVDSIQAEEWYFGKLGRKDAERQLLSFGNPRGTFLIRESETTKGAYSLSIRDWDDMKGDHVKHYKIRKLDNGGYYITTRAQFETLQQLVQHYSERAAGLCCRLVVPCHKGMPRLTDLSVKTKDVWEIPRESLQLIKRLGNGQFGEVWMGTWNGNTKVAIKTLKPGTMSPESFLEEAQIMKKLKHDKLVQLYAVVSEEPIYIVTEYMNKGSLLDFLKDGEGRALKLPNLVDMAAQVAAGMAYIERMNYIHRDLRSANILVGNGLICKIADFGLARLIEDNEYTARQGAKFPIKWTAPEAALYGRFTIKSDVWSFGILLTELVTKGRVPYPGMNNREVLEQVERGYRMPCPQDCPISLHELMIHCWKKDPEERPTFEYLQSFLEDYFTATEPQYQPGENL
Chain of Tyrosine-protein kinase receptor TYRO3 (Q06418 whole entry): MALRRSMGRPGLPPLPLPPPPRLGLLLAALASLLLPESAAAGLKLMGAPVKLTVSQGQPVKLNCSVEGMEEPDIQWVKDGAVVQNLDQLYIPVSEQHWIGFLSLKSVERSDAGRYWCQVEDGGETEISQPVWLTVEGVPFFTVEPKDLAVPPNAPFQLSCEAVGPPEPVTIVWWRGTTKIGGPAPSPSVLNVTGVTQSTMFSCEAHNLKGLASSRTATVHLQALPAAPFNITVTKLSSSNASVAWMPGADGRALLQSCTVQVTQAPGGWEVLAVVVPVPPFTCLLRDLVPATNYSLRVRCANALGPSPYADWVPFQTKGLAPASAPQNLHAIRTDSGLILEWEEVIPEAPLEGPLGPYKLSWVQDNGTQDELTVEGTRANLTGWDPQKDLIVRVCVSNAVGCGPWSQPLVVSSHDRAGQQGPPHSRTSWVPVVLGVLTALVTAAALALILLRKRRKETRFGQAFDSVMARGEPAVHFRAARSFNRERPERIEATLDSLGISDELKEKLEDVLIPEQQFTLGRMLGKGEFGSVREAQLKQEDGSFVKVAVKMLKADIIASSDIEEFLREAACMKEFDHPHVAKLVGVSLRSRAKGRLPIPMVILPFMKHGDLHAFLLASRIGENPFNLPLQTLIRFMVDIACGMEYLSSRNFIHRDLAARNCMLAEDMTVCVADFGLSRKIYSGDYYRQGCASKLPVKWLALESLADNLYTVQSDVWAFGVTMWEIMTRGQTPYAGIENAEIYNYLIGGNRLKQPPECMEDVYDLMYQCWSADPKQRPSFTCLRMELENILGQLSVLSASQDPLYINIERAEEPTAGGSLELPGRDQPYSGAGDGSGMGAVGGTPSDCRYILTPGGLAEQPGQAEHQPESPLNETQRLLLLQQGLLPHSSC
Chain of Sphingosine kinase 1 (Q9NYA1 whole entry): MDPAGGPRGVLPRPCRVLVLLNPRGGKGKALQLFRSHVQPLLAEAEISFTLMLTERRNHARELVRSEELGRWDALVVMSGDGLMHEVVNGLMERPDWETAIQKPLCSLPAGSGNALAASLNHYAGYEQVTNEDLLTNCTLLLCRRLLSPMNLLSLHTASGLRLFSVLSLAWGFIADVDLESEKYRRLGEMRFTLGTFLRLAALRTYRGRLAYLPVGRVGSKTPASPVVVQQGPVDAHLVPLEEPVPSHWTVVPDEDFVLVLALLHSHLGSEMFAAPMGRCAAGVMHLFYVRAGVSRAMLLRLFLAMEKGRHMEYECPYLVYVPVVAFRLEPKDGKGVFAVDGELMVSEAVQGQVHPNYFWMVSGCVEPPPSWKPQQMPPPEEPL
Chain of CDK7/Cyclin H/MNAT1 (P51946 whole entry): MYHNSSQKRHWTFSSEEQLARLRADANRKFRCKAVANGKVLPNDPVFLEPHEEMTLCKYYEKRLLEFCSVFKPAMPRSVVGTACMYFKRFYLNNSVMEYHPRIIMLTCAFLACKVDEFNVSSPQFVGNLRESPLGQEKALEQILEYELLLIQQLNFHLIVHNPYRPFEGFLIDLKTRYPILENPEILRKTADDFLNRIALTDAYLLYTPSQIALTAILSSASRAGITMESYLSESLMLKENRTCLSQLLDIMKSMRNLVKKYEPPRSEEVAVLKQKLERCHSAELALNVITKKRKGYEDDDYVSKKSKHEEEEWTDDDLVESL
Chain of CDK7/Cyclin H/MNAT1 (P50613 whole entry): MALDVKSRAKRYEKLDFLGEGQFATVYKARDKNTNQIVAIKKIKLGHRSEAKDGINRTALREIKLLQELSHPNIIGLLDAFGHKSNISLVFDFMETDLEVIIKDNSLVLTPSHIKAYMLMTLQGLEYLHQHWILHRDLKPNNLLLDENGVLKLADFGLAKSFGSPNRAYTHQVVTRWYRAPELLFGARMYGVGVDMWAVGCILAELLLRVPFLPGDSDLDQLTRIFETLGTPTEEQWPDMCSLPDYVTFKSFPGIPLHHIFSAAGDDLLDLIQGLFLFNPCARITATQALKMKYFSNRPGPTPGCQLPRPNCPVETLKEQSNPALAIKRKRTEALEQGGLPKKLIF
Chain of CDK7/Cyclin H/MNAT1 (P51948 whole entry, further chain): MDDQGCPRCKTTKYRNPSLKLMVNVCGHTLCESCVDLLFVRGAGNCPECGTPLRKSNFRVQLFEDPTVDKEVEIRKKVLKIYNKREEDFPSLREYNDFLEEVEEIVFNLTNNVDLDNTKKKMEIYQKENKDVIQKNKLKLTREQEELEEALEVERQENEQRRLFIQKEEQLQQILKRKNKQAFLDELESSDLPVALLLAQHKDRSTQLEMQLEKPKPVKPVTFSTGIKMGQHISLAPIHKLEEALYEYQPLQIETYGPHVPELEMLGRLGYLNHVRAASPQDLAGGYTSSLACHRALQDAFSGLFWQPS
Chain of Mitogen-activated protein kinase 12 (P53778 whole entry): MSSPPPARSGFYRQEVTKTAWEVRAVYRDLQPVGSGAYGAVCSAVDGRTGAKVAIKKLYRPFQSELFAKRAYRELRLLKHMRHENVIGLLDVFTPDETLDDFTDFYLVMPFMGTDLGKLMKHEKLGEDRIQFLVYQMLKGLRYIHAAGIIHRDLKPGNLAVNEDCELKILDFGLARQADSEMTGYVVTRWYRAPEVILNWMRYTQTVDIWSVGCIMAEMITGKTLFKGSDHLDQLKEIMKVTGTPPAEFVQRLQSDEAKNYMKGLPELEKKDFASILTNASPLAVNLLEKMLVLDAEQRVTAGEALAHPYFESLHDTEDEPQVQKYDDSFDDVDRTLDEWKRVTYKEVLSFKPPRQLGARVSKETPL

Compound `FC(F)(F)c1ccc(CNc2ccc(Cc3c[nH]c4ncc(Cl)cc34)cn2)cn1` [PEXIDARTINIB] has a concentration at 2555 h [1] of 12 µM, a concentration at 2555 h [2] of 5.6 µM and a concentration at 2555 h [3] of 0.3 µM.

In the case of `COc1ncc(F)cc1CNc1ccc(Cc2c[nH]c3ncc(C)cc23)c(F)n1` [PLX-5622], the IC50 [4] is reported as > 1 µM, the Activity [5] is reported as 0.199 RPKM and the IC50 (CDK7/Cyclin H/MNAT1) is reported as > 1 µM. For the same compound, the IC50 [6] was > 1 µM, the IC50 [7] was > 1 µM and the IC50 [8] was > 1 µM. For the same compound, the AUC at 4320 h [9] was 57300 ng·h/mL, the IC50 (Sphingosine kinase 1) was > 1 µM and the IC50 [10] was > 1 µM. The Activity (Mus musculus [11]) was 18.9%, the Activity [12] was 0.03 meter/s and the Activity (Mus musculus [13]) was “Active”. The Activity (Mus musculus [14]) was 0, the IC50 [15] was > 1 µM and the half-life [16] was 2.2 h. For the same compound, the IC50 [17] was > 1 µM, the Activity [18] was 132.829 RPKM and the IC50 [19] was > 1 µM. For the same compound, the clearance [20] was 2.1 mL/min/kg, the Activity (Mus musculus [21]) was 7 and the inhibition [22] was “inactive”. The IC50 [23] was > 1 µM.
